The test system of data set [1] is Rattus norvegicus. Put plainly: Induction of rotation in rat with unilateral denervation of caudate nucleus at 0.25 mg/kg, sc. Also noted: dose 0.25 mg/kg. The format is functional, organism-based. An outline of the steps: (§1)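 Rats given a unilateral 6-hydroxydopamine injection into the substantia nigra. Compounds dosed subcutaneously and the rotations they induced were counted. Apomorphine served as the reference.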

Data set [2] has as its system Columbidae. The data set is described as follows: Inhibition of apomorphine-induced pecking in pigeon at 3 umol/kg. The format is functional. In short, it runs like this:
(§2)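 Pigeons. Compounds given intramuscularly at up to 4 mg/kg to test induction of pecking. Antagonism of pecking induced by apomorphine (1.62 μM/kg) was also tested, and ED50 values were estimated.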

For data set [3], the system named is Rattus norvegicus. The data set is described as follows: Induction of rotation in rat with unilateral denervation of caudate nucleus at 1 mg/kg, sc. The format is functional, organism-based. Also noted: dose 1 mg/kg. An outline of the steps:
as §1

The species entered for data set [4] is Felis catus. Put plainly: Inhibition of field stimulation-induced positive chronotrophic response in cat atria. Format: functional. The conditions noted are these: Cardiac atrium.
For a further data set, the species on record is Canis lupus familiaris. The data set is described as follows: Inhibition of electric stimulated dog right cardioaccelerator nerve. Format: functional. An outline of the steps: (§3)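 Dog cardioaccelerator nerve preparation under barbital (200 mg/kg) anaesthesia. Compounds given intravenously up to 1.0 mg/kg. Positive chronotropic responses read by cardiometer, with blood pressure taken from the right femoral artery.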

Data set [5] relates to Canis familiaris. The data set is described as follows: Increase in heart rate in dog assessed as beats at 30 ug/kg, iv by cardiotachometer. Format: functional, Canis lupus familiaris. In short, it runs like this:
(§4)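 Anaesthetised dog (barbital 200 mg/kg). Compounds given intravenously, highest dose tested 1.0 mg/kg. Blood pressure recorded from the right femoral artery and heart rate by cardiometer. Resting heart rate, blood pressure and positive chronotropic responses were assessed after dosing. Doses calculated as free base.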

In data set [6] the test system is Canis familiaris. The data set is described as follows: Toxicity in dog assessed as emesis at 2 mg/kg, sc. The conditions noted are these: in vivo. Format: organism-based, Canis lupus familiaris. Details: dose 2 mg/kg, route subcutaneous. In short, it runs like this:
(§5)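 Unanaesthetised dogs. For emesis, compound given sc and dogs watched 45 min for an emetic response. For antagonism, compound given sc and apomorphine 100 μg/kg 15 min later.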

The test system of data set [7] is Canis familiaris. Put plainly: Inhibition of apomorphine-induced emesis in dog at 2 mg/kg, sc. Also noted: dose 2 mg/kg. The conditions noted are these: Canis lupus familiaris. Format: functional, organism-based. An outline of the steps:
as §5

A short description of data set [8]: Toxicity in pigeon assessed as pecking. The note with it: columbidae. In short, it runs like this:
as §2

The species named for data set [9] is Rattus norvegicus. The data set is described as follows: Toxicity in Sprague-Dawley rat assessed as locomotor hyperactivity treated bilateral injection into nucleus accumbens at 50 ug. Format: organism-based. The conditions noted are these: in vivo, other. An outline of the steps:
(§6)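 Male Sprague-Dawley rats (250 ± 25 g) with stereotaxic guide cannulae aimed at the nucleus accumbens. Tested 10–14 days after surgery with a bilateral 1 μL infusion over 60 s; each rat used once and placement checked histologically. Locomotion counted by photocell cage. Stereotypy scored, where 3–4 = biting, gnawing or licking. Pretreatments given ip: α-methyl-p-tyrosine 250 mg/kg 6 h before, or haloperidol 0.1, propranolol 5 or aceperone 2.5 mg/kg 30 min before.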

For data set [10], the species on record is Rattus norvegicus. The data set is described as follows: Toxicity in Sprague-Dawley rat assessed as biting up to 50 ug injection into nucleus accumbens. Format: organism-based. The conditions noted are these: in vivo, other. An outline of the steps:
as §6

Data set [11] is filed under the species Rattus norvegicus. Put plainly: Toxicity in Sprague-Dawley rat assessed as gnawing up to 50 ug injection into nucleus accumbens. The format is organism-based. The note with it: in vivo, other. An outline of the steps: as §6
The species named for data set [12] is Rattus norvegicus. Put plainly: Toxicity in Sprague-Dawley rat assessed as licking up to 50 ug injection into nucleus accumbens. The note with it: in vivo, other. Format: organism-based. In short, it runs like this: as §6
In data set [13] the test system is Mus musculus. The data set is described as follows: Toxicity in albino B.K.W mouse assessed as climbing behaviour at 20 to 80 mg/kg, sc. The format is organism-based. Also noted: dose 20-80 mg/kg, route subcutaneous. The conditions noted are these: in vivo. An outline of the steps:
(§7)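 Mice dosed subcutaneously at 20, 40 and 80 mg/kg in 1 mL/kg, doses as free base. Climbing scored as all four paws on the wire, giving a climbing index (% time over 30 min after the first climb) and the maximum time of a single climb. Circling was tested in mice with a unilateral caudate-putamen electrolesion, pre-selected for circling of 7 or more revolutions/2 min in response to apomorphine. Stereotypy was also recorded.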

In data set [14] the test system is Mus musculus. The data set is described as follows: Toxicity in albino B.K.W mouse assessed as circling behaviour at 20 to 80 mg/kg, sc. The format is organism-based. The note with it: in vivo. Details: dose 20-80 mg/kg, route subcutaneous. In short, it runs like this: as §7
Data set [15] has as its system Mus musculus. The data set is described as follows: Toxicity in albino B.K.W mouse assessed as stereotyped behaviour at 20 to 80 mg/kg, sc. The format is organism-based. The note with it: in vivo. Details: dose 20-80 mg/kg, route subcutaneous. In short, it runs like this:
as §7

For data set [16], the system named is Canis familiaris. The data set is described as follows: Increase in blood pressure in dog at 30 ug/kg, iv by cardiotachometer. The format is functional, Canis lupus familiaris. An outline of the steps: as §4
The species entered for data set [17] is Felis catus. The data set is described as follows: Inhibition of field stimulation-induced positive ionotrophic response in cat atria. The conditions noted are these: Cardiac atrium. The format is functional.
In data set [18] the test system is Canis familiaris. Put plainly: Increase in heart rate in dog at 1 mg/kg, iv by cardiotachometer. The format is functional, organism-based. Also noted: dose 1 mg/kg. The conditions noted are these: Canis lupus familiaris. In short, it runs like this: as §4
Data set [19] relates to Canis familiaris. The data set is described as follows: Increase in ionotrophic response in dog following field stimulation at 1 mg/kg, iv by cardiotachometer. The format is functional, organism-based. Also noted: dose 1 mg/kg. The conditions noted are these: Canis lupus familiaris. An outline of the steps:
as §3

The subject of data set [20] is Canis familiaris. Put plainly: Increase in ionotrophic response in iv dosed dog following field stimulation assessed as minimum effective dose by cardiotachometer. Details: unit not given here. Format: functional, Canis lupus familiaris. In short, it runs like this:
as §3

Data set [21] concerns Canis familiaris. The data set is described as follows: Increase in blood pressure in dog at 0.5 mg/kg, iv by cardiotachometer. Format: functional, Canis lupus familiaris. In short, it runs like this: as §4
The test system of data set [22] is Canis familiaris. Put plainly: Increase in resting heart rate in dog at 0.5 mg/kg, iv by cardiotachometer. Details: dose 0.5 mg/kg. The format is functional, organism-based. The note with it: Canis lupus familiaris. In short, it runs like this:
as §4

In data set [23] the test system is Columbidae. The data set is described as follows: Inhibition of apomorphine-induced pecking in pigeon. Format: functional. An outline of the steps: as §2
The test system of data set [24] is Rattus norvegicus. The data set is described as follows: Induction of rotation in rat with unilateral denervation of caudate nucleus at 4 mg/kg, sc. Format: functional, organism-based. Also noted: dose 4 mg/kg. In short, it runs like this: as §1
Data set [25] is filed under the species Rattus norvegicus. Put plainly: Toxicity in Sprague-Dawley rat assessed as sniffing at 12.5 to 50 ug injection into nucleus accumbens. The format is organism-based. The note with it: in vivo, other. In short, it runs like this: as §6
Data set [26] has as its system Canis familiaris. The data set is described as follows: Increase in resting heart rate in dog at […], iv by cardiotachometer. Format: functional, organism-based. The conditions noted are these: Canis lupus familiaris. An outline of the steps:
as §4

Data set [27] concerns Canis familiaris. Put plainly: Increase in blood pressure in dog at 50 ug/kg, iv by cardiotachometer. The format is functional, Canis lupus familiaris. An outline of the steps: as §4
The subject of data set [28] is Canis familiaris. The data set is described as follows: Increase in heart rate in dog assessed as beats at 50 ug/kg, iv by cardiotachometer. The format is functional, Canis lupus familiaris. An outline of the steps: as §4

Molecules are shown by their SMILES. The source made the active and inactive calls. The calls are words filed in the database; no cut-off is given here.

Consider `CN1CCc2cccc3c2[C@H]1Cc1ccc(O)c(O)c1-3`, for which the outcome with Rattus norvegicus [1] was Active.
As for `COc1cc(CC(C)N)c(OC)cc1C` (stereo not given), in the data set on Columbidae [2], the inhibition entry is “Active”.
Turning to `C[C@H](N)Cc1ccccc1`, the outcome with Rattus norvegicus [3] was Active.
As to `Br.CC(C)NC(C)Cc1ccc(O)c(O)c1` (racemic), the inhibition result in the data set filed under Felis catus [4], in the data set listed under Canis lupus familiaris and in the data set listed under Felis catus [17] was “inactive” in each case. The Activity is recorded as 23 bpm with Canis familiaris [5]; “Non-toxic” in the data set with Canis familiaris [6]; “Non-toxic” in data set [8]; “Non-toxic” in the data set listed under Rattus norvegicus [9]; “Non-toxic” in the data set listed under Rattus norvegicus [10]; “Non-toxic” in the data set filed under Rattus norvegicus [11]. Besides, the Activity entry in the data set filed under Rattus norvegicus [12] is listed as “Non-toxic”; with Mus musculus [13] it was “Non-toxic”; with Mus musculus [14] it was “Non-toxic”; with Mus musculus [15], “Non-toxic”; with Canis familiaris [16], 40%. Moreover, the outcome in the data set on Canis familiaris [7] was inactive.
Consider `Br.CC(C)N(C)C(C)Cc1ccc(O)c(O)c1` (racemic), for which the inhibition result in the data set filed under Felis catus [4], in the data set listed under Canis lupus familiaris and in the data set filed under Felis catus [17] was “inactive” each time. Moreover, the result in the data set on Canis familiaris [18] and with Canis familiaris [19] was Active. Also, in the data set on Canis familiaris [20], the MED is 20. The Activity entry with Canis familiaris [21] is reported as “<=10 mmHg”; with Canis familiaris [6] it was “Non-toxic”; in [8], “Non-toxic”; in the data set listed under Rattus norvegicus [9], “Non-toxic”; in the data set listed under Rattus norvegicus [10], “Non-toxic”; in the data set listed under Rattus norvegicus [11], “Non-toxic”. Besides, the Activity result in the data set listed under Rattus norvegicus [12], with Mus musculus [13], with Mus musculus [14] and in the data set on Mus musculus [15] was “Non-toxic” each time. Moreover, the outcome in the data set on Canis familiaris [22] and in the data set with Canis familiaris [7] was inactive. In the data set with Columbidae [23], the inhibition result was “Active”.
Regarding `Br.CCCN(CCC)C(C)Cc1ccc(O)c(O)c1` (racemic), the inhibition entry in the data set filed under Felis catus [4], in the data set listed under Canis lupus familiaris and in the data set listed under Felis catus [17] was “inactive” each time. For the same molecule, the result in the data set on Canis familiaris [18] and in the data set with Canis familiaris [19] was Active. Further, the MED in the data set on Canis familiaris [20] is on record as 20. Besides, the Activity result is “<=10 mmHg” in the data set on Canis familiaris [21]; “Non-toxic” with Canis familiaris [6]; “Non-toxic” in data set [8]; “Toxic” in the data set listed under Rattus norvegicus [9]; “Toxic” in the data set listed under Rattus norvegicus [25]; “Non-toxic” in the data set on Mus musculus [13]. Also, the Activity entry in the data set with Mus musculus [14] and in the data set on Mus musculus [15] was “Non-toxic” each time. Moreover, the outcome in the data set on Canis familiaris [22], with Rattus norvegicus [24] and in the data set with Canis familiaris [7] was inactive.
In the case of `Br.CC(Cc1ccc(O)c(O)c1)N(C)C` (racemic), the inhibition result in the data set filed under Felis catus [4], in the data set listed under Canis lupus familiaris and in the data set listed under Felis catus [17] was “inactive” throughout. Also, the result in the data set on Canis familiaris [26] was Active. For the same molecule, the Activity is given as 80% in the data set on Canis familiaris [27]; 50 bpm in the data set on Canis familiaris [28]; “Non-toxic” in the data set with Canis familiaris [6]; “Non-toxic” in data set [8]; “Non-toxic” in the data set filed under Rattus norvegicus [9]; “Non-toxic” in the data set filed under Rattus norvegicus [10]. The Activity result in the data set listed under Rattus norvegicus [11], in the data set filed under Rattus norvegicus [12], in the data set with Mus musculus [13], in the data set with Mus musculus [14] and in the data set with Mus musculus [15] was “Non-toxic” in each case. Moreover, the result with Canis familiaris [7] was inactive.

The values above are taken from ChEMBL document CHEMBL3244290, “N-Alkyl derivatives of (+/-)-alpha-methyldopamine” (J Med Chem, 1979).
